# Measured values taken from ChEMBL document CHEMBL4342456, “Preventing Morphine-Seeking Behavior through the Re-Engineering of Vincamine's Biological Activity” (J Med Chem, 2020).
# Active and inactive are the calls of the source. The calls are words filed in the database; no cut-off is given here.
# Tests used:
# [1] = molecular target: T1, Prolactin-releasing peptide receptor (Homo sapiens) (UniProt P49683); test: (§1) Antagonist activity at human Gq-coupled PRLHR expressed in CHOK1 cells assessed as inhibition in prolactin releasing peptide (1 to 31)-induced beta-arrestin 2 recruitment at 20 uM incubated for 30 mins followed by prolactin releasing peptide (1 to 31) addition and measured after 90 or 180 mins by pathhunter beta-arrestin assay relative to control; assay type: cell-based
# T1 sequence (whole entry): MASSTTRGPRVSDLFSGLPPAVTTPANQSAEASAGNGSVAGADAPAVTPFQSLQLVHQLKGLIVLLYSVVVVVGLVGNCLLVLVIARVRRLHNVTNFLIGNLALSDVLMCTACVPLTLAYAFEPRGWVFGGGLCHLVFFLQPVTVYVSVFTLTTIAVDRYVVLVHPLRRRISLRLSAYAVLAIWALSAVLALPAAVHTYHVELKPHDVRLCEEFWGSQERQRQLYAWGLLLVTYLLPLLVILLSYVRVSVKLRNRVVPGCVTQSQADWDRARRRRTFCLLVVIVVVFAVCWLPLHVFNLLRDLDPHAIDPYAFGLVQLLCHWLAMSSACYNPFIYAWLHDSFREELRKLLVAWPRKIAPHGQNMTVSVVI
# Summary of the method: (§2)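 PathHunter beta-arrestin recruitment, antagonist mode, run at DiscoverX. Cells seeded and held at 37 °C, then preincubated with test sample for 30 min at 37 °C or room temperature (1% vehicle). Agonist then added at EC80 for 90 or 180 min. IC50 comes from concentration–response runs in the same format.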
# [2] = molecular target: T2, Orexin receptor type 2 (Homo sapiens) (UniProt O43614); test: (§3) Antagonist activity at human Gq-coupled HCRTR2 expressed in CHOK1 cells assessed as inhibition in Orexin A-induced beta-arrestin 2 recruitment at 20 uM incubated for 30 mins followed by Orexin A addition and measured after 90 or 180 mins by pathhunter beta-arrestin assay relative to control; assay type: cell-based; summary of the method: as §2
# T2 sequence (whole entry): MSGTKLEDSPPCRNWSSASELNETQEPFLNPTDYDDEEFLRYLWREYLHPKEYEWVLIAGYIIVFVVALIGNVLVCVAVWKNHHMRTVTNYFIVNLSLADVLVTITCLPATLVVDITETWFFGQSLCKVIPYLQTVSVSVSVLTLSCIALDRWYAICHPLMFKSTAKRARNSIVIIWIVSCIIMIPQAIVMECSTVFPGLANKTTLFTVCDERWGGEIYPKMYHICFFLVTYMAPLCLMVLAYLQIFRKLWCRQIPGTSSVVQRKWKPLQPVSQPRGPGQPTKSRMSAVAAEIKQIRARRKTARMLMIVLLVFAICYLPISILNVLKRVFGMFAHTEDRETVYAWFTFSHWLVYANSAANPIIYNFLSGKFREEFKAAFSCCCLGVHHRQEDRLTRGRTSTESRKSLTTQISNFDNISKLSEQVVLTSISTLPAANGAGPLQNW
# [3] = molecular target: Histamine H1 receptor (Homo sapiens) (UniProt P35367); details: at 20 µM
# Histamine H1 receptor (Homo sapiens), sequence (P35367 whole entry): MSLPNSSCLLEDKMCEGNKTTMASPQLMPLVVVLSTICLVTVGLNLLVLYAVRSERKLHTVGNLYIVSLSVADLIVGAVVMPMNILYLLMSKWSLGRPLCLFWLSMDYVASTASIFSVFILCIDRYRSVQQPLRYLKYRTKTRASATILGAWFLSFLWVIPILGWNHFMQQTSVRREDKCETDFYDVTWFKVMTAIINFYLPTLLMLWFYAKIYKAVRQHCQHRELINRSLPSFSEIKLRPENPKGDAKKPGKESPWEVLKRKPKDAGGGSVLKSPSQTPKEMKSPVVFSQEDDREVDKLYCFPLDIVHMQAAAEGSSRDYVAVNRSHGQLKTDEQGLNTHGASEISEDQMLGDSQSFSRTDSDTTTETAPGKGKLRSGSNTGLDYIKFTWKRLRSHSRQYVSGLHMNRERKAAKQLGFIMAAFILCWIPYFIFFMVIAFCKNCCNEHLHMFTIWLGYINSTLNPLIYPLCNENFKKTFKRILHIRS
# [4] = molecular target: T3, Cannabinoid receptor 2 (Homo sapiens, UniProt P34972); test: Antagonist activity at human Gi/o-coupled CNR2 expressed in CHOK1 cells assessed as inhibition in CP55940-induced beta-arrestin 2 recruitment at 20 uM incubated for 30 mins followed by CP55940 addition and measured after 90 or 180 mins by pathhunter beta-arrestin assay relative to control; assay type: cell-based; summary of the method: as §2
# T3 sequence (P34972 whole entry): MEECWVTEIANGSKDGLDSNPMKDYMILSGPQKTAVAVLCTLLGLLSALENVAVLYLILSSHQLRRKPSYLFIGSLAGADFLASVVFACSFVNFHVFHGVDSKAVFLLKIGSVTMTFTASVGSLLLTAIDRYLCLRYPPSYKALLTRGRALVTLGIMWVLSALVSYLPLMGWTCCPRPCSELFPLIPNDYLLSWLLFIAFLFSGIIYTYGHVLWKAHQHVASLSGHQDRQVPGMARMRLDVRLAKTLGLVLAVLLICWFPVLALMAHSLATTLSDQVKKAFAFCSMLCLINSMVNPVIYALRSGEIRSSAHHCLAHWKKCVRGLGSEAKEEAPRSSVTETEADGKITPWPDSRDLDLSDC
# [5] = molecular target: D(2) dopamine receptor (Homo sapiens) (UniProt P14416); test: Antagonist activity at human Gi/o-coupled DRD2L expressed in CHOK1 cells assessed as inhibition in dopamine-induced beta-arrestin 2 recruitment at 20 uM incubated for 30 mins followed by dopamine addition and measured after 90 or 180 mins by pathhunter beta-arrestin assay relative to control; assay type: cell-based; summary of the method: as §2
# D(2) dopamine receptor (Homo sapiens), sequence (P14416 whole entry): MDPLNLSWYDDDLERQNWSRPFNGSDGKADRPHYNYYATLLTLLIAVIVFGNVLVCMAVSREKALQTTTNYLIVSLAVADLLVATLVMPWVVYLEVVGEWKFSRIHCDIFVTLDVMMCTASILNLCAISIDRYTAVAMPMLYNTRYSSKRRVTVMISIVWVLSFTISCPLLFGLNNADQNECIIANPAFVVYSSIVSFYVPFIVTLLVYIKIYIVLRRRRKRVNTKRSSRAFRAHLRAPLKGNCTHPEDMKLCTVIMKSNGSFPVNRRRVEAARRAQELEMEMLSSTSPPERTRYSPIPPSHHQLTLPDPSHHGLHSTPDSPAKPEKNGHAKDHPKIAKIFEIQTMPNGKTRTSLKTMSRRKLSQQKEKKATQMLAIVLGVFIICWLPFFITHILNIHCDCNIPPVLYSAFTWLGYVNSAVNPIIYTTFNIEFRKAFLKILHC
# [6] = molecular target: C-X-C chemokine receptor type 4 (Homo sapiens) (UniProt P61073); test: Antagonist activity at human Gi/o-coupled CXCR4 expressed in mouse C2C12 cells assessed as inhibition in CXCL12-induced beta-arrestin 2 recruitment at 20 uM incubated for 30 mins followed by CXCL12 addition and measured after 90 or 180 mins by pathhunter beta-arrestin assay relative to control; assay type: cell-based; summary of the method: as §2
# C-X-C chemokine receptor type 4 (Homo sapiens), sequence (P61073 whole entry): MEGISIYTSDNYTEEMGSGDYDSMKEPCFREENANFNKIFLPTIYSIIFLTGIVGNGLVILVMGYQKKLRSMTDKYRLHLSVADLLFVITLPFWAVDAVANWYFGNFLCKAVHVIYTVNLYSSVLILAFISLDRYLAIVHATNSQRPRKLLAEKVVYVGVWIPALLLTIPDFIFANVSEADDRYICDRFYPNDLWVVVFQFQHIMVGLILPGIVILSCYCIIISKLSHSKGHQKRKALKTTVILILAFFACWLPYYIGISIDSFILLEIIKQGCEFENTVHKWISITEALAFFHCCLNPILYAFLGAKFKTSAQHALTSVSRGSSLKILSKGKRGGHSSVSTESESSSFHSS
# [7] = molecular target: C-C chemokine receptor type 8 (Homo sapiens, UniProt P51685); test: (§4) Antagonist activity at human CCR8 expressed in CHOK1 cells assessed as inhibition in CCL1-induced beta-arrestin 2 recruitment at 20 uM incubated for 30 mins followed by CCL1 addition and measured after 90 or 180 mins by pathhunter beta-arrestin assay relative to control; assay type: cell-based; summary of the method: as §2
# C-C chemokine receptor type 8, sequence (P51685 whole entry): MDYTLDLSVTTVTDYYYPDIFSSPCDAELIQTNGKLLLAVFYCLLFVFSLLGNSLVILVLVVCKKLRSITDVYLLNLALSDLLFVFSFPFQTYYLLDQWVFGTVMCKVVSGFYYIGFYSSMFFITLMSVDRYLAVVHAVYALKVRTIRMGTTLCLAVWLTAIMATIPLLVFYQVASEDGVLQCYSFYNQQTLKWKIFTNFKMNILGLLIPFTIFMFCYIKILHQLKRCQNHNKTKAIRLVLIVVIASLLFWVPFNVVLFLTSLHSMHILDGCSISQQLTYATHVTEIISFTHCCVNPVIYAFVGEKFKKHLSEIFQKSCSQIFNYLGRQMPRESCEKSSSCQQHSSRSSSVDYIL
# [8] = molecular target: T4, Prostacyclin receptor (Homo sapiens, UniProt P43119); test: Antagonist activity at human Gs-coupled PTGIR assessed as inhibition in beraprost-induced beta-arrestin 2 recruitment at 20 uM incubated for 30 mins followed by beraprost- addition and measured after 90 or 180 mins by pathhunter beta-arrestin assay relative to control; summary of the method: as §2
# T4 sequence (P43119 whole entry): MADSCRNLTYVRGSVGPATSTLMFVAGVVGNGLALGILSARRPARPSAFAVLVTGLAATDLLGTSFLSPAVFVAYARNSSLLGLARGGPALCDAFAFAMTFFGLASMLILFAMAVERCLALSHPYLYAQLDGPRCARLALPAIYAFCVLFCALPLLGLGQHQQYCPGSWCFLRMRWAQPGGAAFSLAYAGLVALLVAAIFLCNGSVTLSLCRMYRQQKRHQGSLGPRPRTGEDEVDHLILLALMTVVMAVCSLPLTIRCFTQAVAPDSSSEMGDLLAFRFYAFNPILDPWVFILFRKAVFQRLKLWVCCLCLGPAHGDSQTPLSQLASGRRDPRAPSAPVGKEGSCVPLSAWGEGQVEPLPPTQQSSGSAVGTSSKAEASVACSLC
# [9] = molecular target: T5, Cannabinoid receptor 1 (Homo sapiens, UniProt P21554); test: Antagonist activity at human Gi/o-coupled CNR1 expressed in CHOK1 cells assessed as inhibition in CP55940-induced beta-arrestin 2 recruitment at 20 uM incubated for 30 mins followed by CP55940 addition and measured after 90 or 180 mins by pathhunter beta-arrestin assay relative to control; assay type: cell-based; summary of the method: as §2
# T5 sequence (P21554 whole entry): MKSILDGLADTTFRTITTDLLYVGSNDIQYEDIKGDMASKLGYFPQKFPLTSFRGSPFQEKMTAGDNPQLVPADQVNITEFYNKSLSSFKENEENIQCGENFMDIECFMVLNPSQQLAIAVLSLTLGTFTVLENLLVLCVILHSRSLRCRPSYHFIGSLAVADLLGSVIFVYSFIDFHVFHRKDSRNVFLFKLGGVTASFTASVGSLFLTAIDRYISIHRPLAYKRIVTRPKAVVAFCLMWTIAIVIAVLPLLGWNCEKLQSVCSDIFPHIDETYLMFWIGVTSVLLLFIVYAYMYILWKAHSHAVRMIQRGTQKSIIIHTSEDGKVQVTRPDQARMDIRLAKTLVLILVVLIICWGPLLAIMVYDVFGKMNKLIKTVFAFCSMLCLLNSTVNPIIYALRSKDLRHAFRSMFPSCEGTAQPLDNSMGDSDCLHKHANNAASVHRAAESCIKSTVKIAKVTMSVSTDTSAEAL
# [10] = molecular target: T6, Muscarinic acetylcholine receptor M4 (Homo sapiens) (UniProt P08173); test: as §4, with “Gs/Gi/o-coupled CHRM4” for “CCR8”, “acetylcholine-induced” for “CCL1-induced”, “acetylcholine” for “CCL1”; assay type: cell-based; summary of the method: as §2
# T6 sequence (whole entry): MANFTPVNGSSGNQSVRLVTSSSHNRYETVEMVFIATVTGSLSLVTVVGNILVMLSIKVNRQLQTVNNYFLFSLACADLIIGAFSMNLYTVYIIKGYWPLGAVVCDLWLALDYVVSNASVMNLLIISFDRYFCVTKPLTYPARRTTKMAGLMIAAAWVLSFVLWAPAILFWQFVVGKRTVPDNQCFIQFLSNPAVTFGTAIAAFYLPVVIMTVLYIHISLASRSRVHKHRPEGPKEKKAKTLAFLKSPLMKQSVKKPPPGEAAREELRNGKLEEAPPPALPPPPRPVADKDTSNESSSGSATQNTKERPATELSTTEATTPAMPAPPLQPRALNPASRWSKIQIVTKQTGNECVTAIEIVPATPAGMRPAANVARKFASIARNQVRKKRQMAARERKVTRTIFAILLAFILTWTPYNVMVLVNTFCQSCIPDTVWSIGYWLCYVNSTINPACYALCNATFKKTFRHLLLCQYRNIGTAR
# [11] = molecular target: T7, Neuropeptide S receptor (Homo sapiens) (UniProt Q6W5P4); test: as §3, with “NPSR1b” for “HCRTR2”, “human U2OS” for “CHOK1”, “neuropeptide S-induced” for “Orexin A-induced”, “neuropeptide S” for “Orexin A”; assay type: cell-based; summary of the method: as §2
# T7 sequence (whole entry): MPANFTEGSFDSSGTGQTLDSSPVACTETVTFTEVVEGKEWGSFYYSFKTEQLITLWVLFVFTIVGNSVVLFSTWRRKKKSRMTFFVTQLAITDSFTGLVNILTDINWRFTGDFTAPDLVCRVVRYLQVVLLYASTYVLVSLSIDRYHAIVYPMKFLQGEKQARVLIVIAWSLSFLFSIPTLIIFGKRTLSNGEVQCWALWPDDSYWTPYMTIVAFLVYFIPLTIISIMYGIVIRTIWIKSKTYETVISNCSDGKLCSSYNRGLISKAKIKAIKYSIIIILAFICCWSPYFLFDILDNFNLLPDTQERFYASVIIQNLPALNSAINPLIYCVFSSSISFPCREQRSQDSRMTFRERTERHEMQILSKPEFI
# [12] = molecular target: T8, Glucose-dependent insulinotropic receptor (Homo sapiens) (UniProt Q8TDV5); test: Antagonist activity at human GPR119 assessed as inhibition in oleoylethanolamide-induced beta-arrestin 2 recruitment at 20 uM incubated for 30 mins followed by oleoylethanolamide addition and measured after 90 or 180 mins by pathhunter beta-arrestin assay relative to control; summary of the method: as §2
# T8 sequence (whole entry): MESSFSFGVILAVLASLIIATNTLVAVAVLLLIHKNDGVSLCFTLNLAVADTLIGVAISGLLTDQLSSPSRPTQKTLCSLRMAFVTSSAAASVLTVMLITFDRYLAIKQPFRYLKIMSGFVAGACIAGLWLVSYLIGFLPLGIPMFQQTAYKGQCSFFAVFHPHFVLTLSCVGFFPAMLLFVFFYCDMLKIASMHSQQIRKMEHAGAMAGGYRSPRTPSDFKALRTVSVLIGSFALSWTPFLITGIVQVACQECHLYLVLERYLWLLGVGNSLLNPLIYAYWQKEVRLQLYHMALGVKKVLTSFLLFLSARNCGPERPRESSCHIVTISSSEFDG
# [13] = molecular target: T9, Prolactin-releasing peptide receptor (Homo sapiens, UniProt P49683); test: as §1, with “recruitment” for “recruitment at 20 uM”, “assay” for “assay relative to control”; assay type: cell-based
# T9 sequence (P49683 whole entry): T1 sequence (whole entry)
# Summary of the method: as §2, with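 “min. […]” for “min.”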
# [14] = molecular target: T4, Prostacyclin receptor; test: Antagonist activity at human Gs-coupled PTGIR assessed as inhibition in beraprost-induced beta-arrestin 2 recruitment incubated for 30 mins followed by beraprost- addition and measured after 90 or 180 mins by pathhunter beta-arrestin assay
# Summary of the method: as §2, with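 “min. […]” for “min.”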
# [15] = molecular target: T10, Glucose-dependent insulinotropic receptor (Homo sapiens, UniProt Q8TDV5); test: Antagonist activity at human GPR119 expressed in human HEK293 cells assessed as inhibition in agonist-induced beta-arrestin 2 recruitment incubated for 30 mins followed by agonist addition and measured after 90 or 180 mins by pathhunter beta-arrestin assay; assay type: cell-based
# T10 sequence (Q8TDV5 whole entry): T8 sequence (whole entry)
# Summary of the method: as §2, with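 “min. […]” for “min.”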
# [16] = molecular target: T3, Cannabinoid receptor 2; test: Antagonist activity at human Gi/o-coupled CNR2 expressed in CHOK1 cells assessed as inhibition in CP55940-induced beta-arrestin 2 recruitment incubated for 30 mins followed by CP55940 addition and measured after 90 or 180 mins by pathhunter beta-arrestin assay; assay type: cell-based
# Summary of the method: as §2, with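 “min. […]” for “min.”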
# [17] = molecular target: T5, Cannabinoid receptor 1; test: Antagonist activity at human Gi/o-coupled CNR1 expressed in CHOK1 cells assessed as inhibition in CP55940-induced beta-arrestin 2 recruitment incubated for 30 mins followed by CP55940 addition and measured after 90 or 180 mins by pathhunter beta-arrestin assay; assay type: cell-based
# Summary of the method: as §2, with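 “min. […]” for “min.”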
# [18] = molecular target: T11, Neuropeptide S receptor (Homo sapiens, UniProt Q6W5P4); test: Antagonist activity at human Gq-coupled NPSR1b expressed in human U2OS cells assessed as inhibition in neuropeptide S-induced beta-arrestin 2 recruitment incubated for 30 mins followed by neuropeptide S addition and measured after 90 or 180 mins by pathhunter beta-arrestin assay; assay type: cell-based
# T11 sequence (Q6W5P4 whole entry): T7 sequence (whole entry)
# Summary of the method: as §2, with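 “min. […]” for “min.”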
# [19] = test system: Mus musculus; test: Suppression of drug-induced morphine-seeking behavior in C57BL/6J mouse assessed as reduction in stress-induced reinstatement of morphine-CPP at 60 nmol, icv administered 15 mins prior to testing by forced swim test
# [20] = test system: Mus musculus; test: Suppression of drug-induced cocaine-seeking behavior in C57BL/6J mouse assessed as reduction in morphine-conditioned place preference at 60 nmol, icv administered 20 mins prior to behavioral morphine addition measured twice weekly for 7 weeks; assay type: functional, organism-based; details: in the assay text read “morphine-seeking” for “cocaine-seeking”
# Summary of the method: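 Male C57BL/6J mice, 7–11 weeks, 20–33 g. Three-compartment counterbalanced place conditioning. Test agent given i.c.v. in 10% Solutol HS 15/90% saline, 20 min before morphine (10 mg/kg i.p., in 0.9% saline). Mice then confined 40 min in the paired outer chamber. Saline i.p. conditioning in the opposite chamber followed 4 h later. Preference was scored in a 30 min automated test. n = 16–30/group; two-way ANOVA with Tukey post hoc.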
SMILES,inhibition [1] [%],inhibition [2] [%],inhibition [3] [%],inhibition [4] [%],inhibition [5] [%],inhibition [6] [%],inhibition [7] [%],inhibition [8] [%],inhibition [9] [%],inhibition [10] [%],inhibition [11] [%],inhibition [12] [%],IC50 [13] [µM],IC50 [14] [µM],IC50 [15] [µM],IC50 [16] [µM],IC50 [17] [µM],IC50 [18] [µM],Activity [19],Activity [20]
CC[C@]12CCCN3CC[C@]4(C(=O)c5ccccc5N4C(=O)C1)[C@@H]32,-7,16,-3,13,-5,-10,6,22,0,22,-10,5,,,,,,,,
CC[C@]12CCCN(C(=O)c3cccc(Br)c3)CCc3c(n(c4ccccc34)C(=O)C1)[C@@H]2OC,,,,,,,,,,,,,13.8,12.5,4.62,25.7,4.95,3.9,,
CC[C@@]12C=C(C(=O)OC)n3c(c(c4ccccc43)CCN(/C=C/C(=O)OC)CCC1)[C@@H]2c1ccc(O)cc1,70,10,16,39,11,40,65,84,26,67,24,35,,,,,,,,
COC(=O)[C@@H]1[C@H]2C[C@H]3c4[nH]c5ccccc5c4CCN3C[C@@H]2CC[C@@H]1O,1,9,,20,102,21,5,8,35,4,-3,8,,,,,,,,

# The next lines start with results.
inhibition [1] [%],inhibition [2] [%],inhibition [3] [%],inhibition [4] [%],inhibition [5] [%],inhibition [6] [%],inhibition [7] [%],inhibition [8] [%],inhibition [9] [%],inhibition [10] [%],inhibition [11] [%],inhibition [12] [%],IC50 [13] [µM],IC50 [14] [µM],IC50 [15] [µM],IC50 [16] [µM],IC50 [17] [µM],IC50 [18] [µM],SMILES,Activity [19],Activity [20]
18,8,21,17,98,4,28,41,1,43,,2,,,,,,,CC[C@@]1(CC(=O)NC2CCCC2)CCCN2CCc3c([nH]c4ccccc34)[C@@H]21,,
26,-4,8,2,0,-9,17,22,4,24,,-2,,,,,,,CC[C@@]1(CC(=O)OC)CCCN2CC[C@]3(O)C(=Nc4ccccc43)[C@@H]21,,
3,9,5,11,-10,10,8,-3,0,-8,,3,,,,,,,CC[C@]12CCCN3CCc4c(n(c5ccccc45)[C@@](O)(C(=O)OC)C1)[C@@H]32,inactive,inactive
